Measured values from ChEMBL document CHEMBL5653631, “A Potent and Selective ULK1 Inhibitor Suppresses Autophagy and Sensitizes Cancer Cells to Nutrient Stress” (iScience, 2018).
One block for each molecule: values may come before it.

Legend:
[1] = biological target: T1, Aurora kinase A (Homo sapiens) (UniProt O14965); test: Inhibition of human recombinant AurA at 500 nM related to control ULK1
T1 sequence (whole entry): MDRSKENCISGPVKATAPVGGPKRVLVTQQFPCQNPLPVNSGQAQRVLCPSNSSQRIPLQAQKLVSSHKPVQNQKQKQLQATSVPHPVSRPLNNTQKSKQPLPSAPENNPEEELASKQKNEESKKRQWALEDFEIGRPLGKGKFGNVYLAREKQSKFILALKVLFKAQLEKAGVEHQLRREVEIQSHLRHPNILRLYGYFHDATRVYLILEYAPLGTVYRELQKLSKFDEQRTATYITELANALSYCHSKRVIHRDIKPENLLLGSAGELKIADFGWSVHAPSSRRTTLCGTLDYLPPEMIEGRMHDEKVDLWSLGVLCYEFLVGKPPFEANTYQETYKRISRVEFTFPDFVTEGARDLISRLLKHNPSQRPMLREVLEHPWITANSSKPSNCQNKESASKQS
Procedure, shortened: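 Panel of 327 recombinant human kinases, each assayed in vitro by radiometric activity assay in duplicate at a single inhibitor concentration per compound, chosen with reference to its ULK1 inhibition. Activity remaining was expressed as percent of vehicle control, and percent inhibition was calculated as 100 minus percent activity remaining.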

[2] = biological target: Macrophage colony-stimulating factor 1 receptor (Homo sapiens) (UniProt P07333); test: Inhibition of human recombinant FMS at 500 nM related to control ULK1
Chain of Macrophage colony-stimulating factor 1 receptor (Homo sapiens) (P07333 whole entry): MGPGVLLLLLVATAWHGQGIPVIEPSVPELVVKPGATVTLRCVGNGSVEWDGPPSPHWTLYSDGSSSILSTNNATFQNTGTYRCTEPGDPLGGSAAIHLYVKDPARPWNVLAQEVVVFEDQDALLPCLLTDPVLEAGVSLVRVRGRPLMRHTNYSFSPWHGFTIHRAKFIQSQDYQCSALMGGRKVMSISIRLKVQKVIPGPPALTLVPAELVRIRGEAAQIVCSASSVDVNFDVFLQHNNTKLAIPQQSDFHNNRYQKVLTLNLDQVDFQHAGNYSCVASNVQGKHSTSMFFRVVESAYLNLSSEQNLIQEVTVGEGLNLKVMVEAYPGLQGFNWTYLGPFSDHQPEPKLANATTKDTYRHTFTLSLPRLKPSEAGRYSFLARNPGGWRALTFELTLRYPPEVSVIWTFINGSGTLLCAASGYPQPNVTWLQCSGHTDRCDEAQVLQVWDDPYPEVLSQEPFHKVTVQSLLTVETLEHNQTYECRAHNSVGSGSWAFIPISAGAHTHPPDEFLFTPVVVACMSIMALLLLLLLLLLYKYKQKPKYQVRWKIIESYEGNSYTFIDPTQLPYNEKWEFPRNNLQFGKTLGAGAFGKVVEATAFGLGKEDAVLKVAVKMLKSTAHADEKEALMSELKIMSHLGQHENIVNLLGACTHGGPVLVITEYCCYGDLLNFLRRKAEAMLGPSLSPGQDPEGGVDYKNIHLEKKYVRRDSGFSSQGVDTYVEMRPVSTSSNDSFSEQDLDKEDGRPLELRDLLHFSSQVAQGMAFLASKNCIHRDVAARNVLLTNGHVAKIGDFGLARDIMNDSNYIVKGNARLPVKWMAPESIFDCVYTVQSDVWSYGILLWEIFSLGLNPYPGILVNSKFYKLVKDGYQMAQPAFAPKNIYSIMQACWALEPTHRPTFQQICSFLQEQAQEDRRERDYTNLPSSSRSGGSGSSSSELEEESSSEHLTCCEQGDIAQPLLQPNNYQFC

[3] = biological target: Serine/threonine-protein kinase 25 (Homo sapiens) (UniProt O00506); test: Inhibition of human recombinant YSK1 at 40 nM in presence of ATP by radiometric assay relative to control
Chain of Serine/threonine-protein kinase 25 (Homo sapiens) (O00506 whole entry, looked up, the tested form may be a part): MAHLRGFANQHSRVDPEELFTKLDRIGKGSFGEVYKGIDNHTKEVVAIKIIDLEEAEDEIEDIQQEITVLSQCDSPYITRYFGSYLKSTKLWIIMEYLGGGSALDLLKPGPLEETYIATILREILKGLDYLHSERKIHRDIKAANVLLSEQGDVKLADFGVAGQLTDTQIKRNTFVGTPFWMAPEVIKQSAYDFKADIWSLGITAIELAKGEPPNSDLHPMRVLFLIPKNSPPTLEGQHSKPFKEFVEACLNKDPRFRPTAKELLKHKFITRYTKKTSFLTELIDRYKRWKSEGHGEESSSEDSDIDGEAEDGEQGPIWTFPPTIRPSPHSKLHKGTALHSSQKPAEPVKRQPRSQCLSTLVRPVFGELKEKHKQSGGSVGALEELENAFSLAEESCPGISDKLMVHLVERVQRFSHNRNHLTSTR

[4] = biological target: LIM domain kinase 1 (Homo sapiens) (UniProt P53667); test: Inhibition of human recombinant LIMK1 at 40 nM in presence of ATP by radiometric assay relative to control
Chain of LIM domain kinase 1 (Homo sapiens) (P53667 whole entry, looked up, the tested form may be a part): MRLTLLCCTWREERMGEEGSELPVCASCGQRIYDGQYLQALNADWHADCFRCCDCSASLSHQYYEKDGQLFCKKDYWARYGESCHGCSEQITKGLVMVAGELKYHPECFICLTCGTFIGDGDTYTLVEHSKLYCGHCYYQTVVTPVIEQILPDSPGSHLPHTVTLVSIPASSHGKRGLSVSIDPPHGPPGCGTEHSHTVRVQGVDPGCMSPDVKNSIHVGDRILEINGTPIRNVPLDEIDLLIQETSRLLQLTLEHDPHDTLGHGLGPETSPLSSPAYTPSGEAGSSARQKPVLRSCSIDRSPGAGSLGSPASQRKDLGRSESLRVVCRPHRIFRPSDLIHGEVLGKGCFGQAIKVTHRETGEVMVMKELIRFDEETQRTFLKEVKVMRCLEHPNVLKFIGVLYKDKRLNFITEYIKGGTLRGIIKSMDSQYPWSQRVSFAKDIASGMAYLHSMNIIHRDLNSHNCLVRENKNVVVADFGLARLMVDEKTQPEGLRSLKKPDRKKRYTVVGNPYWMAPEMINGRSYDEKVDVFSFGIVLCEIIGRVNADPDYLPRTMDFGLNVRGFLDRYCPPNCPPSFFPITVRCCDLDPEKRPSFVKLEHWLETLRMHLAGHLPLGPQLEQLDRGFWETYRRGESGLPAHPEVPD

[5] = biological target: T2, Serine/threonine-protein kinase TAO2 (Homo sapiens) (UniProt Q9UL54); test: Inhibition of human recombinant TAO2 at 40 nM in presence of ATP by radiometric assay relative to control
T2 sequence (whole entry): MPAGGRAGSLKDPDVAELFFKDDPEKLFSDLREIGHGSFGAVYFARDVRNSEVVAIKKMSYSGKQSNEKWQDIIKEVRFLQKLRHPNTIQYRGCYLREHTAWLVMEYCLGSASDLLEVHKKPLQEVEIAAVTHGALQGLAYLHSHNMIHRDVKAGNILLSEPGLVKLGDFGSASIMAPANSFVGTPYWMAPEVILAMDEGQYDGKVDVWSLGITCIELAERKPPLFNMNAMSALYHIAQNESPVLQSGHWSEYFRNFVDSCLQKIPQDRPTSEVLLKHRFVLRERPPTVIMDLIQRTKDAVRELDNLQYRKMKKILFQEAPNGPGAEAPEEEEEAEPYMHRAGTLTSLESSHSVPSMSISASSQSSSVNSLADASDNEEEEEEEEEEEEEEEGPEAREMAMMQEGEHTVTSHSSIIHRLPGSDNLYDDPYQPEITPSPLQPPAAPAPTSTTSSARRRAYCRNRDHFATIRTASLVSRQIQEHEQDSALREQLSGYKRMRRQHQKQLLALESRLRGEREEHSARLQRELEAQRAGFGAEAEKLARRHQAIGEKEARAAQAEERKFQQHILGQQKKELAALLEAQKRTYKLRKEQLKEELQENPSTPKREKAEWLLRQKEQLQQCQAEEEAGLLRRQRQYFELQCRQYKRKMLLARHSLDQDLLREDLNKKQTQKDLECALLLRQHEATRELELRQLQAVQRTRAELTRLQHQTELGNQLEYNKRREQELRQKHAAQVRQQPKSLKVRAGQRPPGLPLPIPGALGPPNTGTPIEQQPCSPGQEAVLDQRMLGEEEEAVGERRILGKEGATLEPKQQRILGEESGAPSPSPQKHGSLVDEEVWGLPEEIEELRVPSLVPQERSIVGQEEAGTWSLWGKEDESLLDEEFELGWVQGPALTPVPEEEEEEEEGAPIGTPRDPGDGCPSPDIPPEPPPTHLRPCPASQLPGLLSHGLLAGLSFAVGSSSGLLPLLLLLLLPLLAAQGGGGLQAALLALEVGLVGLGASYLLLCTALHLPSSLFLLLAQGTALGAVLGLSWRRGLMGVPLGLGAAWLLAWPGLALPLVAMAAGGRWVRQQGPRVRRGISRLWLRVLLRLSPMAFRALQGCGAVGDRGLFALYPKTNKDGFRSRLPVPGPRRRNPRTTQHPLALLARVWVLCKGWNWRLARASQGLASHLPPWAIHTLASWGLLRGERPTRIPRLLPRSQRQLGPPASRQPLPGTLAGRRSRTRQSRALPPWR

[6] = biological target: Serine/threonine-protein kinase 25 (Homo sapiens) (UniProt O00506); test: Inhibition of human recombinant YSK1 at 15 nM in presence of ATP by radiometric assay relative to control
[7] = biological target: T3, Serine/threonine-protein kinase Nek2 (Homo sapiens) (UniProt P51955); test: Inhibition of human recombinant NEK2 at 15 nM in presence of ATP by radiometric assay relative to control
T3 sequence (whole entry): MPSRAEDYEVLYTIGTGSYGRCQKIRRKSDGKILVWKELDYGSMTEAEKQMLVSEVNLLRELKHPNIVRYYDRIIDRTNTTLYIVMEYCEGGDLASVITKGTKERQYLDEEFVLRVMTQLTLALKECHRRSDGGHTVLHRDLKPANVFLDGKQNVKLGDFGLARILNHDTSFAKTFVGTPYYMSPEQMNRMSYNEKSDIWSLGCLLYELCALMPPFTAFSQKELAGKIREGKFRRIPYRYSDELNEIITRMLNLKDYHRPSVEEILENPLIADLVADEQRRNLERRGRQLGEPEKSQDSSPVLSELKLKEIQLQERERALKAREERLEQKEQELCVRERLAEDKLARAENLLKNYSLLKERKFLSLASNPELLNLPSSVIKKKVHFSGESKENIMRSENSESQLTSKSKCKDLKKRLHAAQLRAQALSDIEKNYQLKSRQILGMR

[8] = biological target: Calcium/calmodulin-dependent protein kinase type 1G (Homo sapiens) (UniProt Q96NX5); test: Inhibition of human recombinant CaMK1g at 15 nM in presence of ATP by radiometric assay relative to control
Chain of Calcium/calmodulin-dependent protein kinase type 1G (Homo sapiens) (Q96NX5 whole entry): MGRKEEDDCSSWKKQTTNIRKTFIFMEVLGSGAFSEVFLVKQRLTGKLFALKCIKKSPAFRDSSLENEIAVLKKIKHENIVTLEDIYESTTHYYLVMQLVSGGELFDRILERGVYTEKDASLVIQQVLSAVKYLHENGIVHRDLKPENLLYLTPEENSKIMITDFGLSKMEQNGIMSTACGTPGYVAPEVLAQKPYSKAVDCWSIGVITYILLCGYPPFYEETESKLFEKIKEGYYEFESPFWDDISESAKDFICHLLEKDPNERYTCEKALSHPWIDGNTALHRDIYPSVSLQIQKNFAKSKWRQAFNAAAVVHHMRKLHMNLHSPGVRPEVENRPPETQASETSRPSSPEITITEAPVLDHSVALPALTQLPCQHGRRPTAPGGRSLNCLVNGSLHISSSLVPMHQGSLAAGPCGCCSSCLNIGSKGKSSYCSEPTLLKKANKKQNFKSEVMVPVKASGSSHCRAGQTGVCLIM

fold change (FC) [1]: 1.08
fold change (FC) [2]: 0.26
Compound: CNC(=O)c1ccccc1Oc1nc(Nc2cc(OC)c(OC)c(OC)c2)ncc1Br

inhibition [3]: 0%
inhibition [4]: 15%
inhibition [5]: 3%
Compound: O=C(N[C@@H](C1CC1)C(F)(F)F)c1cc(-c2cnn3cc(-c4ccc(F)cc4)cnc23)cs1

inhibition [6]: 0%
inhibition [7]: 12%
inhibition [8]: 0%
Compound: CC(C)[C@H](NC(=O)c1cc(-c2cnn3cc(-c4ccc(OCCN5CCCCC5)cc4)cnc23)cs1)C(F)(F)F
